Measured values published in ChEMBL document CHEMBL1125423, “Potent and systemically active aminopeptidase N inhibitors designed from active-site investigation” (J Med Chem, 1992).

Key:
[1] = biological target: T1, Aminopeptidase N (Sus scrofa, UniProt P15145); assay: Inhibition of [3H]Leu-enkephalin binding to Aminopeptidase N from hog kidney
T1 sequence (P15145 whole entry): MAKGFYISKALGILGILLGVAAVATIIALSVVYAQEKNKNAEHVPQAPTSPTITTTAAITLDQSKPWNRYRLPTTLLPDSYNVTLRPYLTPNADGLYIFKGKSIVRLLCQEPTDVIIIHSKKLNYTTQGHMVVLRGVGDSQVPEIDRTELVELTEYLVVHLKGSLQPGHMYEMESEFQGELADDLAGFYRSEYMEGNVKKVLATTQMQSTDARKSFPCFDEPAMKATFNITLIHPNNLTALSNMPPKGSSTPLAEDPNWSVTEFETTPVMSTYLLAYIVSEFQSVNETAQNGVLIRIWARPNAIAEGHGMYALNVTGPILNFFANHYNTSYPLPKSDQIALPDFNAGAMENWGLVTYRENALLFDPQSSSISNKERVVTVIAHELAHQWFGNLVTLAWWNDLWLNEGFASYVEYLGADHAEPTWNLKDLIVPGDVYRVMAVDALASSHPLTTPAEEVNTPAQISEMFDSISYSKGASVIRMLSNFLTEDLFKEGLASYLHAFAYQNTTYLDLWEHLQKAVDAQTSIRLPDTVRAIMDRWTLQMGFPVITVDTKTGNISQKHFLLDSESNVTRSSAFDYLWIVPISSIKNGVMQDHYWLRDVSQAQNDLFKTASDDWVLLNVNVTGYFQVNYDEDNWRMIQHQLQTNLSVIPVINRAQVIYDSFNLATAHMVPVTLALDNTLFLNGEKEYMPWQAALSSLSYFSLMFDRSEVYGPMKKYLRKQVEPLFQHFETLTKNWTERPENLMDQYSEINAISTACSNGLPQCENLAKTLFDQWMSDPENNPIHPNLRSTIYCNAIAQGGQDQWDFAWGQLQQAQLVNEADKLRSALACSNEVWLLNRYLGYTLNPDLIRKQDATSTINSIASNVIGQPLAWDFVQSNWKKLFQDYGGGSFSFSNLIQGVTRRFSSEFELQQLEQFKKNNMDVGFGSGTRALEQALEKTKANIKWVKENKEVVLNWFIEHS
Method in brief: (§1)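 Hog kidney APN preincubated 15 min at 25 °C with rising inhibitor concentrations in 50 mM Tris-HCl pH 7.4; thiols supplied as disulfides reduced in situ with 100 equiv DTT. [3H]Tyr1-Leu5-enkephalin added at 10 nM final (Km 50 μM); reaction stopped after 15 min with HCl. Released [3H]Tyr separated on polystyrene beads; IC50 determined.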

[2] = test system: Mus musculus; assay: Compound (20 mg/kg) was tested for antinociceptive responses induced in hot plate test in mice after an iv dose of acetorphan 10 mg/kg.; format: functional
Method in brief: (§2)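 Male Swiss mice (20–22 g); agents given iv under disulfide form together with acetorphan 10 mg/kg, in ethanol 10%/cremophor EL 10%/water 80% at 0.1 mL per 10 g; vehicle-injected controls. Jump latency read on hot plate at 55 ± 0.5 °C 15 min after injection, cut-off 240 s. % analgesia = (test − control latency)/(cut-off − control latency) × 100; ANOVA then Dunnett's t test.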

[3] = test system: Mus musculus; assay: Compound (40 mg/kg) was tested for antinociceptive responses induced in hot plate test in mice after an iv dose of acetorphan 10 mg/kg.; format: functional; method in brief: as §2
[4] = test system: Mus musculus; assay: Compound( 5 mg/kg) was tested for antinociceptive responses induced in hot plate test in mice after an iv dose of acetorphan 10 mg/kg.; format: functional; method in brief: as §2
[5] = test system: Mus musculus; assay: Compound (10 mg/kg) was tested for antinociceptive responses induced in hot plate test in mice after an iv dose of acetorphan 10 mg/kg.; format: functional; method in brief: as §2
[6] = biological target: T1, Aminopeptidase N; assay: Compound was tested for inhibitory potency against aminopeptidase N from hog kidney, using [3H]Leu-enkephalin as substrate; method in brief: as §1
[7] = test system: Mus musculus; assay: Compound( 5 mg/kg) was tested for antinociceptive responses induced in hot plate test in mice(% analgesia) after an iv dose of acetorphan 10 mg/kg.; format: functional
Method in brief: (§3)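 Male Swiss mice (20–22 g) given compound as disulfide form iv, coadministered with acetorphan 10 mg/kg, in ethanol (10%)/cremophor EL (10%)/water (80%) vehicle, 0.1 mL per 10 g; controls got vehicle. Hot plate at 55 ± 0.5 °C 15 min later; jump latency recorded, cut-off 240 s. % analgesia = (test − control latency)/(cut-off − control latency) × 100; ANOVA then Dunnett's t test.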

[8] = test system: Mus musculus; assay: Compound( 10 mg/kg) was tested for antinociceptive responses induced in hot plate test in mice after an iv dose of acetorphan 10 mg/kg.; format: functional; method in brief: as §3
[9] = test system: Mus musculus; assay: Compound( 20 mg/kg) was tested for antinociceptive responses induced in hot plate test in mice after an iv dose of acetorphan 10 mg/kg.; format: functional; method in brief: as §3

Row | Structure (SMILES) | IC50 [1] | Jump latency time [2] | Jump latency time [3] | further results
1 | CC(C)(C)SCC(N)CS (centres undefined) | 40 nM | – | – | –
2 | CC(C)CC(N)CS (centres undefined) | 22 nM | 225.6 s | 240 s | –
3 | CNC(CS)CC(C)C (centres undefined) | 4000 nM | – | – | –
4 | SCC(Cc1ccccc1)NCc1ccccc1 (centres undefined) | 160000 nM | – | – | –
5 | C[S+]([O-])CCC(N)CS (centres undefined) | – | 240 s | – | Jump latency time [4]: 216.9 s; Jump latency time [5]: 236 s
6 | CSCCC(N)CS (centres undefined) | – | 240 s | – | Jump latency time [4]: 200.8 s; Jump latency time [5]: 225.4 s
7 | NC(CS)Cc1ccc2ccccc2c1 (centres undefined) | 130 nM | 106.6 s | 132.8 s | –
8 | NC(CS)CSCc1ccccc1 (centres undefined) | 90 nM | 232.2 s | 233.6 s | –
9 | NC(CS)COCc1ccccc1 (centres undefined) | 56 nM | 166.5 s | 229.4 s | –
10 | NC(CSCc1ccccc1)Cc1ccccc1 (centres undefined) | 80000 nM | – | – | –
11 | NC(CS)c1ccccc1 (centres undefined) | – | – | – | IC50 [6]: 25 nM
12 | NC(CS)Cc1ccc(O)cc1 (centres undefined) | – | 119 s | 166.4 s | IC50 [6]: 45 nM; Jump latency time [4]: 112.9 s
13 | NC(CS)CC1CCCCC1 (centres undefined) | – | – | – | IC50 [6]: 45 nM
14 | NC(Cc1ccccc1)CP(=O)(O)O (centres undefined) | 500000 nM | – | – | –
15 | NC(CC(=O)O)Cc1ccccc1 (centres undefined) | – | – | – | IC50 [6]: 800000 nM
16 | NC(CS)Cc1ccccc1 (centres undefined) | – | – | – | ED50 [7]: 12 mg/kg; Jump latency time [8]: 147.9 s; Jump latency time [9]: 204.2 s; Jump latency time [4]: 90 s
